Measurements taken from ChEMBL document CHEMBL1165965, “Synthesis and structure-activity relationships of 1,2,3,4-tetrahydropyrido[2,3-b]pyrazines as potent and selective inhibitors of the anaplastic lymphoma kinase” (Bioorg Med Chem, 2010).

Tests used:
[1] = target: T1, Serine/threonine-protein kinase 3 (Homo sapiens) (UniProt Q13188); test: Inhibition of MST2 at 1 uM
T1 sequence (whole entry): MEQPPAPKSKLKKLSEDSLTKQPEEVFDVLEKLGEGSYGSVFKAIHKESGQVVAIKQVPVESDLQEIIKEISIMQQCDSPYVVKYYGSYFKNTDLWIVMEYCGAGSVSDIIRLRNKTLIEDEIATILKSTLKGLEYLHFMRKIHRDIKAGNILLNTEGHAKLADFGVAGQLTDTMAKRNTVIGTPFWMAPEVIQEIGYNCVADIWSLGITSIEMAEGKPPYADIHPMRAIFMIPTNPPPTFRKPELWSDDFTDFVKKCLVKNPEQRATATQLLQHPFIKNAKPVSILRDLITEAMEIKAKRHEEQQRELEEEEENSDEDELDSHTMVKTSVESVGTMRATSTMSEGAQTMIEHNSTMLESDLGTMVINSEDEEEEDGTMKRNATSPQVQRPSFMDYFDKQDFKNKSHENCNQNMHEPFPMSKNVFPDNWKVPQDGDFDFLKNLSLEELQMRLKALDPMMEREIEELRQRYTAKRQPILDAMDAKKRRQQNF

[2] = target: T2, MAP kinase-activated protein kinase 5 (Homo sapiens) (UniProt Q8IW41); test: Inhibition of MAPKAPK5 at 1 uM
T2 sequence (whole entry): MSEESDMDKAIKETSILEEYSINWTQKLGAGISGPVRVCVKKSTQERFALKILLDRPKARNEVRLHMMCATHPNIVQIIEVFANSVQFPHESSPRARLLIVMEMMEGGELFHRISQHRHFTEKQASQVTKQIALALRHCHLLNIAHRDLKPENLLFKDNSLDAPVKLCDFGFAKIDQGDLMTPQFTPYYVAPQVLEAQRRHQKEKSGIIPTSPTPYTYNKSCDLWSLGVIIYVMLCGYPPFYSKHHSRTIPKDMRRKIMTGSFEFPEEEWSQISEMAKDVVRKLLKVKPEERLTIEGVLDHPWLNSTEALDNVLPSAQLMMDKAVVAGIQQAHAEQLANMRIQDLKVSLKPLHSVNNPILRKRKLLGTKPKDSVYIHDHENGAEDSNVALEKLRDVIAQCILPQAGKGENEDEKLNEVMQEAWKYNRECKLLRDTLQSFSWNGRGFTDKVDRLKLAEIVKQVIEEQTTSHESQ

[3] = target: Dual specificity protein kinase CLK2 (Homo sapiens) (UniProt P49760); test: Inhibition of CLK2 at 1 uM
In short: (§1)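 Ambit KINOMEscan screen at a single concentration across a 250–400 kinase panel, recorded as percent inhibition. Selectivity was expressed as S(90), the fraction of kinases inhibited >90%.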

[4] = target: Serine/threonine-protein kinase MRCK beta (Homo sapiens) (UniProt Q9Y5S2); test: Inhibition of MRCKB at 1 uM
Serine/threonine-protein kinase MRCK beta (Homo sapiens), sequence (Q9Y5S2 whole entry): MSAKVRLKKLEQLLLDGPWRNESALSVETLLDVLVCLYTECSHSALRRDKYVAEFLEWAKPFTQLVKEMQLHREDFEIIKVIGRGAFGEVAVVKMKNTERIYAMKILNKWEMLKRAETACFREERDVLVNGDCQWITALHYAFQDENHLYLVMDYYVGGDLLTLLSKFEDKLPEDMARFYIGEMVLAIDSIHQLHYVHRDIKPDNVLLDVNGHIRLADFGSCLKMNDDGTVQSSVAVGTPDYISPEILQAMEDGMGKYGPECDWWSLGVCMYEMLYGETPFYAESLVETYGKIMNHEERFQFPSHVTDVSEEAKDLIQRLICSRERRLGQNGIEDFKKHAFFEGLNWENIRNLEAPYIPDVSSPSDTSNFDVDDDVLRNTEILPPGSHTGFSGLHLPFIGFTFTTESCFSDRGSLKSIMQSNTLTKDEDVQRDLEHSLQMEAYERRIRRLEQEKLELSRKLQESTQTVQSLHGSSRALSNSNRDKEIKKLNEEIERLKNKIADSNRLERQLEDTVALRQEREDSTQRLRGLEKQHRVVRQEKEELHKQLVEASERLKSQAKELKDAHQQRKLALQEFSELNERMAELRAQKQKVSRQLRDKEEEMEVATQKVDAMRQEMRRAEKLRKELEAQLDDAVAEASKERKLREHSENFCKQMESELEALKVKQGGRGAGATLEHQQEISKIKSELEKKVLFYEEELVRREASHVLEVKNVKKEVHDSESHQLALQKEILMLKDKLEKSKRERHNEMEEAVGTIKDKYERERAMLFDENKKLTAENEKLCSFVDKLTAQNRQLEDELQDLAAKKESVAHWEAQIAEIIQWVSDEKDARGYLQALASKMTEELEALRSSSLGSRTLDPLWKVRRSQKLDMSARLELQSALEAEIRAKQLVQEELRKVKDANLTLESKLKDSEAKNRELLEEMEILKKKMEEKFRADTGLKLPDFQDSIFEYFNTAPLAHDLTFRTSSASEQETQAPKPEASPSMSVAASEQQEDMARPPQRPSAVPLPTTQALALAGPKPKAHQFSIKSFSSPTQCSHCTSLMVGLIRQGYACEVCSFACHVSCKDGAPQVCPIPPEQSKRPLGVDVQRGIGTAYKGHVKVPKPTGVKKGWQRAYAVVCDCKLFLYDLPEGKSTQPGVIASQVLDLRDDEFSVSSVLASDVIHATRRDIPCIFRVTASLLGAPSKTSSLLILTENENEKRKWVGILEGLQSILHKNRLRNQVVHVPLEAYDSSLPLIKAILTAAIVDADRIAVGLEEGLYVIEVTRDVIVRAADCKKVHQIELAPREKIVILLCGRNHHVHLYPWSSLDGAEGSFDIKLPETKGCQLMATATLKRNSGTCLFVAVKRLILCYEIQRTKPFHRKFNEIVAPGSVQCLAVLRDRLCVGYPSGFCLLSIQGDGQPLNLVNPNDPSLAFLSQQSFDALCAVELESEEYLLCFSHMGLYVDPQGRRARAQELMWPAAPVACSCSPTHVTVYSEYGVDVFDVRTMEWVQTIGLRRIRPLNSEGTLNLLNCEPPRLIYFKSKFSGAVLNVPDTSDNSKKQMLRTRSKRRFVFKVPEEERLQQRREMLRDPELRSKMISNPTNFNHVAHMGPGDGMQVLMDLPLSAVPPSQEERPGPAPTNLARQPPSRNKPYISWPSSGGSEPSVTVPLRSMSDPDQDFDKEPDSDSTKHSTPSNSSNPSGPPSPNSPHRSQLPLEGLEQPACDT

[5] = target: Platelet-derived growth factor receptor beta (Homo sapiens) (UniProt P09619); test: Inhibition of PDGFRB at 1 uM
[6] = target: T3, Ephrin type-B receptor 6 (Homo sapiens) (UniProt O15197); test: Inhibition of EPHB6 at 1 uM
T3 sequence (whole entry): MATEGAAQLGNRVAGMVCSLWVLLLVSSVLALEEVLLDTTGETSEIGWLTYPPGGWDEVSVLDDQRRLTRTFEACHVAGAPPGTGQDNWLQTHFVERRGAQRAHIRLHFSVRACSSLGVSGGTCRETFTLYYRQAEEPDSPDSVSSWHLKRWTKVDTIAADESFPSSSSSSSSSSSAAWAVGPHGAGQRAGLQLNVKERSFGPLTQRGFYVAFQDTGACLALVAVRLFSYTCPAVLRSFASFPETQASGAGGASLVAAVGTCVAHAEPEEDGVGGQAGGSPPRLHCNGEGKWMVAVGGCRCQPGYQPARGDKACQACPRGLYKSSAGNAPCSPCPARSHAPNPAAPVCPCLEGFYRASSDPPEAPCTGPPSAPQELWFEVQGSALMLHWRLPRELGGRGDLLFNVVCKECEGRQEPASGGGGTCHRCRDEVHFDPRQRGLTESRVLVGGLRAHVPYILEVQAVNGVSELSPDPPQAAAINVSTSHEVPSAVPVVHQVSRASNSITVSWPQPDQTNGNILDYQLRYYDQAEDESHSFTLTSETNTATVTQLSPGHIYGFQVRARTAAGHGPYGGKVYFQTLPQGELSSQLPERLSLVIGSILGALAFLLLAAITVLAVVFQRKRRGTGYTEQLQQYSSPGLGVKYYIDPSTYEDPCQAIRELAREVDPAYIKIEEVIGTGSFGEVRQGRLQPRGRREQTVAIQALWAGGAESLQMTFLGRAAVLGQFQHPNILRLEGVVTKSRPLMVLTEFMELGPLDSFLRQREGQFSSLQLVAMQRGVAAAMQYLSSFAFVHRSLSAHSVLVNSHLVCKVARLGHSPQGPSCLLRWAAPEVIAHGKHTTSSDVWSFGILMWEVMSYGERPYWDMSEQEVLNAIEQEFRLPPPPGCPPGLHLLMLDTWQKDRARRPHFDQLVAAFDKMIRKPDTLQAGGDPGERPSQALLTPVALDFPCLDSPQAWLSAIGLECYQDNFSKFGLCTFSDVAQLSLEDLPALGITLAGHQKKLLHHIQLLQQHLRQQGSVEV

[7] = system: Tyrosine-protein kinase ABL1 (Homo sapiens), P00519 [F317L]; test: Inhibition of ABL1 F317L mutant at 1 uM
[8] = target: Proto-oncogene tyrosine-protein kinase ROS (Homo sapiens) (UniProt P08922); test: Inhibition of ROS1 at 1 uM
In short: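 Single-concentration screen on the Ambit KINOMEscan platform, run against a panel of 250–400 kinases. Per-kinase inhibition was also summarized as S(90), the fraction of kinases inhibited by more than 90%.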

[9] = target: Serine/threonine-protein kinase 32C (Homo sapiens) (UniProt Q86UX6); test: Inhibition of YANK3 at 1 uM
Serine/threonine-protein kinase 32C (Homo sapiens), sequence (Q86UX6 whole entry): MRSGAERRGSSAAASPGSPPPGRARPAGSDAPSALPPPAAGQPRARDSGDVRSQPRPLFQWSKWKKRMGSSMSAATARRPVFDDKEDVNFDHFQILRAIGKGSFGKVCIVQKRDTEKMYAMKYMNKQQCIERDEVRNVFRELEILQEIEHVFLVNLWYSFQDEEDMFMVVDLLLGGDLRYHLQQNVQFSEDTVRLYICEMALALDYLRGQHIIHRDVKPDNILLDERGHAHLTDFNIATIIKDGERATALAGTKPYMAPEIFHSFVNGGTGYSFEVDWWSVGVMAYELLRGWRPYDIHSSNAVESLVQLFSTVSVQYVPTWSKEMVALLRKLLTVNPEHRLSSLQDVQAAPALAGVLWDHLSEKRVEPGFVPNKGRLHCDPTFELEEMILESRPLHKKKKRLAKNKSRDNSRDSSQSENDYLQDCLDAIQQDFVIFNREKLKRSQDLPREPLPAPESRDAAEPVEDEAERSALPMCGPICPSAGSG

[10] = system: Tyrosine-protein kinase ABL1 (Homo sapiens), P00519 [M351T]; test: Inhibition of ABL1 M351T mutant at 1 uM; in short: as §1
[11] = target: Rho-associated protein kinase 2 (Homo sapiens) (UniProt O75116); test: Inhibition of ROCK2 at 1 uM
Rho-associated protein kinase 2 (Homo sapiens), sequence (O75116 whole entry, looked up, canonical isoform): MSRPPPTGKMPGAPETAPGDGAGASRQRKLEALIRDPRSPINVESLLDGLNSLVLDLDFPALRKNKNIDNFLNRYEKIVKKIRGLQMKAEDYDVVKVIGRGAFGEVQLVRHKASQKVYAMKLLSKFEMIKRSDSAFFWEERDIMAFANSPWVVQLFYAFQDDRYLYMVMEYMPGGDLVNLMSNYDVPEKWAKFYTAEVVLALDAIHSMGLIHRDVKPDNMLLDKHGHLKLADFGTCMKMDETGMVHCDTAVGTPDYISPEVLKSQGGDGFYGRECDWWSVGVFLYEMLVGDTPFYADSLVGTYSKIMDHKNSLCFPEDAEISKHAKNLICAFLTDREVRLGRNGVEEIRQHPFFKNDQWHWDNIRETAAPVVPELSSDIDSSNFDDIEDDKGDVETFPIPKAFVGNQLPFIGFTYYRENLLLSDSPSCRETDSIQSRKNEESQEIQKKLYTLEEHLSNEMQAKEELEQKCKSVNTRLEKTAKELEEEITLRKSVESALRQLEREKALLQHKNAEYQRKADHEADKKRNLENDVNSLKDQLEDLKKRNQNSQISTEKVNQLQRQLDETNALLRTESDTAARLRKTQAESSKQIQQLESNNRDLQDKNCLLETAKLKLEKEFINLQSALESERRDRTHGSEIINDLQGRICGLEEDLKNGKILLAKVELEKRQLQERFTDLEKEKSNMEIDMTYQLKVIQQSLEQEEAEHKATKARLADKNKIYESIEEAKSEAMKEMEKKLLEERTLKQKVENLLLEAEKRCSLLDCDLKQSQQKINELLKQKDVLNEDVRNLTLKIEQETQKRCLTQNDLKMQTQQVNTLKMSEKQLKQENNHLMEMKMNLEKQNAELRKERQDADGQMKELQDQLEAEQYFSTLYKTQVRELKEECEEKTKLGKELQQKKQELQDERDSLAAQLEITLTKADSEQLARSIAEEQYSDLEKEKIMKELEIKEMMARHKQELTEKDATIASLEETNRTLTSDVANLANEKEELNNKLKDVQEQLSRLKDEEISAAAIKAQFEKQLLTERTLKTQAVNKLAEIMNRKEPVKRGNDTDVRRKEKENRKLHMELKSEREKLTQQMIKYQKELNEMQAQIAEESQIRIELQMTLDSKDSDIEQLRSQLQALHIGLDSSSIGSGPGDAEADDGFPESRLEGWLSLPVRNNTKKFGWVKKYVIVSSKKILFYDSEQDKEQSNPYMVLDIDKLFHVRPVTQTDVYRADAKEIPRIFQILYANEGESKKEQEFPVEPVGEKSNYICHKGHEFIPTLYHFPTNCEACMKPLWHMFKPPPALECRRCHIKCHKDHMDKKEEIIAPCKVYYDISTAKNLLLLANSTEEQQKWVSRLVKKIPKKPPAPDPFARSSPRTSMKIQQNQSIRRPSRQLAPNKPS

[12] = system: Phosphatidylinositol 4,5-bisphosphate 3-kinase catalytic subunit alpha isoform (Homo sapiens), P42336 [E542K]; test: Inhibition of PIK3CA E542K mutant at 1 uM
Phosphatidylinositol 4,5-bisphosphate 3-kinase catalytic subunit alpha isoform (Homo sapiens), P42336 [E542K], sequence (P42336 whole entry E542K, canonical isoform): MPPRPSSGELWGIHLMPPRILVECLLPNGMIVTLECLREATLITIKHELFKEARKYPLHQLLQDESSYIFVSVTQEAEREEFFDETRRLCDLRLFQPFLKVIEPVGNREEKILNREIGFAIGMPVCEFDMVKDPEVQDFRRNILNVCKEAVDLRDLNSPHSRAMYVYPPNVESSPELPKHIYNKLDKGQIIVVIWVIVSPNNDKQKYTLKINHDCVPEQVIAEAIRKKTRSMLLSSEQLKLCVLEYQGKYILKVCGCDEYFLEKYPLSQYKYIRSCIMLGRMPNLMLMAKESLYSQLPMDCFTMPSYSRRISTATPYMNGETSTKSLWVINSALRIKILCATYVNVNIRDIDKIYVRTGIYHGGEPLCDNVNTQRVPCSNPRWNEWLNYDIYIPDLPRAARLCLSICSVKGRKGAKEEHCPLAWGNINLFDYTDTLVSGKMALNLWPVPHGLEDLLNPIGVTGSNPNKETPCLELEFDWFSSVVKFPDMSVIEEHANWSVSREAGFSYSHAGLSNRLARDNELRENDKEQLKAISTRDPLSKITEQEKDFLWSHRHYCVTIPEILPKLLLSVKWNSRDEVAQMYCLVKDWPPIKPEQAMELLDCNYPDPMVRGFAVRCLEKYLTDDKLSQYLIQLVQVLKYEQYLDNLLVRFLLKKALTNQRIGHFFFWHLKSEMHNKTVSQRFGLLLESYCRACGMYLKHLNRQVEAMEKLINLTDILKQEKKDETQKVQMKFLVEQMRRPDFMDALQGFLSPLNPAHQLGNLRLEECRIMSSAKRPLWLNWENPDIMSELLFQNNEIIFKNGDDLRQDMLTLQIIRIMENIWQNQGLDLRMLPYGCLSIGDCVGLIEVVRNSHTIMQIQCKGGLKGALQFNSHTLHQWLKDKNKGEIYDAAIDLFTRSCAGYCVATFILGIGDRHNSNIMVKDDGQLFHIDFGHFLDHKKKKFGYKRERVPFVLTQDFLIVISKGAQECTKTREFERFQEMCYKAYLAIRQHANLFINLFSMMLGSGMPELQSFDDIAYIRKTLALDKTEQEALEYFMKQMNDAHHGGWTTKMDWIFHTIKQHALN

Row | SMILES | inhibition [1] | inhibition [2] | inhibition [3] | inhibition [4] | inhibition [5] | inhibition [6] | inhibition [7] | inhibition [8] | inhibition [9] | inhibition [10] | inhibition [11] | inhibition [12]
1 | COC1CCN(C(=O)c2ccc(-c3cnc4c(c3)N(Cc3cc(Cl)ccc3C(F)(F)F)CCN4)cc2)CC1 |  |  | < 50% | < 50% | < 50% |  |  | 78.2% | < 50% | < 50% |  | 
2 | O=C(c1ccc(-c2cnc3c(c2)N(Cc2cc(Cl)ccc2C(F)(F)F)CCN3)cc1)N1CCCCC1 |  |  | < 50% | < 50% | < 50% |  |  | < 50% | < 50% | < 50% |  | 
3 | FC(F)(F)c1ccc(Cl)cc1CN1CCNc2ncc(-c3ccnc(N4CCNCC4)c3)cc21 | 97% | < 50% | < 50% | < 50% | 92% | 97% | < 50% | 92% | < 50% | < 50% | 76% | < 50%
4 | CC(=O)N1CCN(c2cc(-c3cnc4c(c3)N(Cc3cc(Cl)ccc3C(F)(F)F)CCN4)ccn2)CC1 | 88% | < 50% | < 50% | < 50% | < 50% | 92% | < 50% | 79% | < 50% | < 50% | < 50% | < 50%
5 | O=C(O)c1ccc(-c2cnc3c(c2)N(Cc2cc(Cl)ccc2C(F)(F)F)CCN3)cc1 |  |  | < 50% | < 50% | < 50% |  | < 50% | 66.7% | < 50% | < 50% |  | 
6 | O=C(c1ccc(-c2cnc3c(c2)N(Cc2cc(Cl)ccc2C(F)(F)F)CCN3)cc1)N1CCC(N2CCCC2)CC1 |  |  | < 50% | < 50% | 76.4% |  |  | 80.7% | < 50% | < 50% |  | 
7 | CN1CCN(c2ccc(-c3cnc4c(c3)N(Cc3c(F)ccc(F)c3Cl)CCN4)cn2)CC1 | < 50% | < 50% | < 50% | < 50% | < 50% | 95% | 77% | 73% | < 50% | 87% | < 50% | < 50%

Further lines, results first:

Row | inhibition [1] | inhibition [2] | inhibition [3] | inhibition [4] | inhibition [5] | inhibition [6] | inhibition [7] | inhibition [8] | inhibition [9] | inhibition [10] | inhibition [11] | inhibition [12] | SMILES
8 | < 50% | < 50% | < 50% | < 50% | < 50% | 76% | < 50% | < 50% | < 50% | 68% | < 50% | < 50% | CN1CCN(c2ccc(-c3cnc4c(c3)N(Cc3cc(Cl)ccc3Cl)CCN4)cn2)CC1
9 | < 50% | < 50% | < 50% | < 50% | < 50% | 89% | < 50% | 72% | < 50% | < 50% | < 50% | < 50% | CN1CCN(c2ccc(-c3cnc4c(c3)N(Cc3cc(Cl)ccc3C(F)(F)F)CCN4)cn2)CC1
10 | < 50% | < 50% | < 50% | < 50% | < 50% | 68% | < 50% | 67.5% | < 50% | 71.9% | < 50% | < 50% | CN1CCN(c2ccc(-c3cnc4c(c3)N(Cc3cc(F)ccc3F)CCN4)cn2)CC1
